Species: Rattus norvegicus
Assay: Agonist activity by measuring release of ACTH by rat pituitary cells in culture relative to ovine Corticotropin-Releasing factor (CRF)
Format: functional, Pituitary gland cell
Outline: (§1)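 Male Sprague–Dawley rat anterior pituitary cells, collagenase-dissociated, plated at 0.16 × 10⁶ cells/well in 2% FBS medium. After 3 days, washed into 0.1% BSA medium, preincubated 1 h, washed again, then exposed to peptide for 3 h. Medium ACTH measured by radioimmunoassay.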
With `CCCC[C@H](NC(=O)[C@H](CCCN=C(N)N)NC(=O)[C@H](CC(C)C)NC(=O)[C@H](CC(C)C)NC(=O)[C@H](CCC(=O)O)NC(=O)[C@H](CC(C)C)NC(=O)[C@H](CC(C)C)NC(=O)[C@H](CC(C)C)NC(=O)[C@H](CC(=O)O)NC(=O)[C@@H](NC(=O)[C@H](CO)NC(=O)[C@@H](NC(=O)[C@@H]1CCCN1C(=O)[C@@H]1CCCN1C(=O)CNC(=O)[C@H](CCC(=O)O)NC(=O)[C@@H]1CCCN1)[C@@H](C)CC)[C@@H](C)CC)C(=O)N[C@@H](CCCC)C(=O)N[C@H](C(=O)N[C@@H](CCC(=O)O)C(=O)N[C@H](C(=O)N[C@@H](CCC(=O)O)C(=O)N[C@@H](CCCCN)C(=O)N[C@@H](CCC(N)=O)C(=O)N[C@@H](CCC(=O)O)C(=O)N[C@@H](CCCCN)C(=O)N[C@@H](CCC(=O)O)C(=O)N[C@@H](CCCCN)C(=O)N1C(=O)[C@@H](C)NC(=O)[C@H](CCC(N)=O)NC(=O)[C@@H](N)CCC(=O)NCCCC[C@H]1C(=O)N[C@H](CC(N)=O)C(=O)N[C@H](CC(N)=O)C(=O)N[C@H](CCCN=C(N)N)C(=O)N[C@H](CC(C)C)C(=O)N[C@H](CC(C)C)C(=O)N[C@H](CC(C)C)C(=O)N[C@H](CC(=O)O)C(=O)N[C@@H](C(=O)N[C@@H](C(N)=O)[C@H](C)CC)[C@H](C)O)[C@@H](C)CC)[C@@H](C)CC` the Potency was 5.73.
With `CCCC[C@H](NC(=O)[C@H](CCC(=O)O)NC(=O)[C@H](CC(C)C)NC(=O)[C@@H](NC(=O)[C@H](CCC(=O)O)NC(=O)[C@H](CCCN=C(N)N)NC(=O)[C@H](CC(C)C)NC(=O)[C@@H]1CCCCNC(=O)CC[C@H](NC(=O)[C@H](CC(C)C)NC(=O)[C@H](CC(=O)O)NC(=O)[C@H](CC(C)C)NC(=O)[C@H](CO)NC(=O)[C@@H](NC(=O)[C@@H]2CCCN2C(=O)[C@@H]2CCCN2C(C)=O)[C@@H](C)CC)C(=O)N[C@H](Cc2ccccc2)C(=O)N[C@@H](Cc2c[nH]cn2)C(=O)N1)C(C)C)C(=O)N[C@@H](C)C(=O)N[C@@H](CCCN=C(N)N)C(=O)N[C@@H](C)C(=O)N[C@@H](CCC(=O)O)C(=O)N[C@@H](CCC(N)=O)C(=O)N[C@@H](CC(C)C)C(=O)N[C@@H](C)C(=O)N[C@@H](CCC(N)=O)C(=O)N[C@@H](CCC(N)=O)C(=O)N[C@@H](C)C(=O)N[C@@H](Cc1c[nH]cn1)C(=O)N[C@@H](CO)C(=O)N[C@@H](CC(N)=O)C(=O)N[C@@H](CCCN=C(N)N)C(=O)N[C@@H](CCCCN)C(=O)N[C@@H](CC(C)C)C(=O)N[C@@H](CCCC)C(=O)N[C@@H](CCC(=O)O)C(=O)N[C@H](C(=O)N[C@H](C(N)=O)[C@@H](C)CC)[C@@H](C)CC` the Potency was 1.4.

Species: Rattus norvegicus
Assay: In vitro for agonist activity by measuring release of ACTH by rat pituitary cells in culture relative to human Corticotropin-Releasing factor (CRF)
Format: functional, Pituitary gland cell
Outline: as §1
For `CCCC[C@H](NC(=O)[C@H](CCC(=O)O)NC(=O)[C@@H](NC(=O)[C@H](CCCC)NC(=O)[C@H](CC(N)=O)NC(=O)[C@H](CCCN=C(N)N)NC(=O)[C@H](CC(C)C)NC(=O)[C@H](CC(C)C)NC(=O)[C@H](Cc1c[nH]cn1)NC(=O)[C@@H](Cc1ccccc1)NC(=O)[C@@H](NC(=O)[C@H](CC(C)C)NC(=O)[C@H](CC(=O)O)NC(=O)[C@@H](NC(=O)[C@H](CO)NC(=O)[C@@H](NC(=O)[C@@H]1CCCN1C(=O)[C@@H]1CCCN1C(=O)[C@H](CC(=O)O)NC(=O)[C@H](CC(=O)O)NC(=O)[C@@H](N)CC(N)=O)[C@@H](C)CC)[C@@H](C)CC)[C@@H](C)O)[C@@H](C)CC)C(=O)N[C@@H](C)C(=O)N[C@@H](CCCN=C(N)N)C(=O)N[C@H](C(=O)N[C@@H](CCC(=O)O)C(=O)N[C@@H](CC(N)=O)C(=O)N[C@@H](CCC(=O)OC)C(=O)N[C@@H](CCCN=C(N)N)C(=O)N[C@@H](CCC(=O)O)C(=O)N1C(=O)CNC(=O)[C@H](C)NC(=O)[C@@H](N)CCC(=O)NCCCC[C@H]1C(=O)N[C@@H](CC(N)=O)C(=O)N[C@@H](CCCN=C(N)N)C(=O)N[C@@H](CCCCN)C(=O)N[C@@H](Cc1ccc(O)cc1)C(=O)N[C@@H](CC(C)C)C(=O)N[C@@H](CC(=O)O)C(=O)N[C@@H](CCC(=O)O)C(=O)N[C@H](C(N)=O)C(C)C)[C@@H](C)CC`, the Potency was 2.9.
For `CC[C@H](C)[C@H](NC(=O)[C@H](CO)NC(=O)[C@H](CC(C)C)NC(=O)[C@H](CO)NC(=O)[C@@H]1CCCN1C(C)=O)C(=O)N[C@@H](CC(=O)O)C(=O)N[C@@H](CC(C)C)C(=O)N[C@H](C(=O)N[C@H](Cc1ccccc1)C(=O)N[C@@H](Cc1c[nH]cn1)C(=O)N[C@@H](CC(C)C)C(=O)N[C@@H](CC(C)C)C(=O)N[C@@H](CCCN=C(N)N)C(=O)N[C@H](C(=O)N[C@@H](CC(C)C)C(=O)N[C@@H](CC(C)C)C(=O)N[C@@H](CCC(=O)O)C(=O)N[C@@H](CC(C)C)C(=O)N[C@@H](C)C(=O)N[C@@H](CCCN=C(N)N)C(=O)N[C@H](C(=O)N[C@@H](CCC(N)=O)C(=O)N[C@@H](CO)C(=O)N[C@@H](CCC(N)=O)C(=O)N[C@@H](CCCN=C(N)N)C(=O)N[C@@H](CCC(=O)O)C(=O)N1C(=O)[C@H](CCC(=O)O)NC(=O)[C@H](C)NC(=O)[C@@H](N)CCC(=O)NCCCC[C@H]1C(=O)N[C@@H](CC(N)=O)C(=O)N[C@@H](CCCN=C(N)N)C(=O)N[C@H](C(=O)N[C@H](C(=O)N[C@@H](Cc1ccccc1)C(=O)N[C@@H](CC(=O)O)C(=O)N[C@@H](CO)C(=O)N[C@H](C(N)=O)C(C)C)[C@@H](C)CC)[C@@H](C)CC)[C@@H](C)O)[C@@H](C)O)[C@@H](C)O`, the Potency was 3.8.
In the case of `CCCC[C@H](NC(=O)[C@H](CCC(=O)O)NC(=O)[C@H](CC(C)C)NC(=O)[C@H](CCCC)NC(=O)[C@H](CCC(=O)O)NC(=O)[C@H](CCCN=C(N)N)NC(=O)[C@H](CC(C)C)NC(=O)[C@H](CC(C)C)NC(=O)[C@H](Cc1c[nH]cn1)NC(=O)[C@@H](Cc1ccccc1)NC(=O)[C@@H](NC(=O)[C@H](CC(C)C)NC(=O)[C@H](CC(=O)O)NC(=O)[C@H](CC(C)C)NC(=O)[C@H](CO)NC(=O)[C@@H](NC(=O)[C@@H]1CCCN1C(=O)[C@@H]1CCCN1C(C)=O)[C@@H](C)CC)[C@@H](C)O)C(=O)N[C@@H](C)C(=O)N[C@@H](CCCCN)C(=O)N[C@@H](C)C(=O)N[C@@H](CCC(=O)O)C(=O)N[C@@H](CCC(N)=O)C(=O)N[C@@H](CCC(=O)O)C(=O)N[C@@H](C)C(=O)N[C@@H](CCC(=O)O)C(=O)N1C(=O)[C@H](C)NC(=O)[C@H](C)NC(=O)[C@@H](N)CCC(=O)NCCCC[C@H]1C(=O)N[C@@H](CC(N)=O)C(=O)N[C@@H](CCCN=C(N)N)C(=O)N[C@@H](CC(C)C)C(=O)N[C@@H](CC(C)C)C(=O)N[C@@H](CC(C)C)C(=O)N[C@@H](CCC(=O)O)C(=O)N[C@@H](CCC(=O)O)C(=O)N[C@@H](C)C(N)=O`, the Potency was 7.5.
For `CCCC[C@H](NC(=O)[C@H](CCC(=O)O)NC(=O)[C@@H](NC(=O)[C@H](CCCC)NC(=O)[C@H](CC(N)=O)NC(=O)[C@H](CCCN=C(N)N)NC(=O)[C@H](CC(C)C)NC(=O)[C@H](CC(C)C)NC(=O)[C@H](Cc1c[nH]cn1)NC(=O)[C@@H](Cc1ccccc1)NC(=O)[C@@H](NC(=O)[C@H](CC(C)C)NC(=O)[C@H](CC(=O)O)NC(=O)[C@@H](NC(=O)[C@H](CO)NC(=O)[C@@H](NC(=O)[C@@H]1CCCN1C(=O)[C@@H]1CCCN1C(=O)[C@H](CC(=O)O)NC(=O)[C@H](CC(=O)O)NC(=O)[C@@H](N)CC(N)=O)[C@@H](C)CC)[C@@H](C)CC)[C@@H](C)O)[C@@H](C)CC)C(=O)N[C@@H](C)C(=O)N[C@@H](CCCN=C(N)N)C(=O)N[C@H](C(=O)N[C@@H](CCC(=O)O)C(=O)N[C@@H](CC(N)=O)C(=O)N[C@@H](CCC(=O)OC)C(=O)N[C@@H](CCCN=C(N)N)C(=O)N[C@@H](CCC(=O)O)C(=O)N[C@@H](CCC(=O)O)C(=O)N[C@@H](C)C(=O)NCC(=O)N[C@@H](CCCCN)C(=O)N[C@@H](CC(N)=O)C(=O)N[C@@H](CCCN=C(N)N)C(=O)N[C@@H](CCCCN)C(=O)N[C@@H](Cc1ccc(O)cc1)C(=O)N[C@@H](CC(C)C)C(=O)N[C@@H](CC(=O)O)C(=O)N[C@@H](CCC(=O)O)C(=O)N[C@H](C(N)=O)C(C)C)[C@@H](C)CC`, the Potency was 1.1.
